Laboratory results taken from ChEMBL document CHEMBL1221182, “Functional characterization of IRESes by an inhibitor of the RNA helicase eIF4A” (Nat Chem Biol, 2006).

Target: Eukaryotic initiation factor 4A-I (Mus musculus, UniProt P60843)
Experiment: Inhibition of eIF4A-mediated cap-dependent protein synthesis in FF-HCV-Ren mRNA transfected Swiss mouse Krebs2 cell extract by [35S]methionine metabolic labeling study
Procedure, shortened: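 Cell-free translation in Krebs-2 extracts programmed with capped bicistronic FF-HCV-Ren transcript: cap-dependent firefly cistron, HCV IRES-driven renilla cistron. Final mRNA 5 µg ml⁻¹, K⁺ 100 mM, compound titrated. Controls carry a matched final DMSO level. Products labeled with [³⁵S]methionine, separated by 10% SDS-PAGE, and autoradiographed. Luciferase activities are read by luminometer and expressed relative to vehicle reactions.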

Chain of Eukaryotic initiation factor 4A-I (P60843 whole entry): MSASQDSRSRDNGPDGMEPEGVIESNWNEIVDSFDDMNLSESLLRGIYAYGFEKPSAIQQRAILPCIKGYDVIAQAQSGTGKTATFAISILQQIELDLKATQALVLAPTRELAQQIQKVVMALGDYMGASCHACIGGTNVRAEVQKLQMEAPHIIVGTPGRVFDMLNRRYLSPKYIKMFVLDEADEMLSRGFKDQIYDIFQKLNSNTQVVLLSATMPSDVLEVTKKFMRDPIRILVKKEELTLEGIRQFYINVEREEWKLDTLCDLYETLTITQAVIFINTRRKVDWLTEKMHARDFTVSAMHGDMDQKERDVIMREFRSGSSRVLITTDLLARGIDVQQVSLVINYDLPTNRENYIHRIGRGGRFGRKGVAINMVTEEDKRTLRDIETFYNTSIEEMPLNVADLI

Compound	IC50 [µM]
CC(=O)O[C@@H]1CC[C@@]2(C)[C@@H](CC[C@@H]3[C@@H]2[C@@H](O)C[C@@]2(C)[C@H]3C[C@@H]3O[C@]4(C[C@H](C)C(C)(C)O4)[C@](C)(O)[C@@H]32)C1	> 100
CC(=O)O[C@@H]1CC[C@@]2(C)[C@@H](CC[C@@H]3[C@@H]2[C@@H](OC(C)=O)C[C@@]2(C)[C@H]3C[C@@H]3O[C@]4(C[C@H](C)C(C)(C)O4)[C@](C)(O)[C@@H]32)C1	> 100
C[C@H]1C[C@]2(O[C@H]3C[C@H]4[C@@H]5CC[C@H]6C[C@H](O)CC[C@]6(C)[C@H]5C(=O)C[C@]4(C)[C@H]3[C@@]2(C)O)OC1(C)C	> 100
C[C@H]1C[C@]2(O[C@H]3C[C@H]4[C@@H]5CC[C@H]6CC(=O)CC[C@]6(C)[C@H]5C(=O)C[C@]4(C)[C@H]3[C@@]2(C)O)OC1(C)C	> 100
C[C@H]1C[C@]2(O[C@H]3C[C@H]4[C@@H]5CC[C@H]6C[C@H](O)[C@H](OC(=O)CCCC(=O)O)C[C@]6(C)[C@H]5[C@@H](O)C[C@]4(C)[C@H]3[C@@]2(C)O)OC1(C)C	35
CC(=O)O[C@@H]1CC[C@@]2(C)[C@@H](CC[C@@H]3[C@@H]2[C@@H](O)C[C@@]2(C)[C@H]3C[C@@H]3O[C@@]4(C[C@H](C)C(C)(C)O4)[C@](C)(O)[C@@H]32)C1	10
CC(=O)O[C@@H]1CC[C@@]2(C)[C@@H](CC[C@@H]3[C@@H]2[C@@H](OC(C)=O)C[C@@]2(C)[C@H]3C[C@@H]3O[C@@]4(C[C@H](C)C(C)(C)O4)[C@](C)(O)[C@@H]32)C1	64
C[C@H]1C[C@@]2(O[C@H]3C[C@H]4[C@@H]5CC[C@H]6C[C@H](O)CC[C@]6(C)[C@H]5C(=O)C[C@]4(C)[C@H]3[C@@]2(C)O)OC1(C)C	9
C[C@H]1C[C@@]2(O[C@H]3C[C@H]4[C@@H]5CC[C@H]6CC(=O)CC[C@]6(C)[C@H]5C(=O)C[C@]4(C)[C@H]3[C@@]2(C)O)OC1(C)C	52
